Source: ChEMBL document CHEMBL4229344 (Eur J Med Chem, 2018)
Calls of active or inactive are those of the source. The calls are words filed in the database; no cut-off is given here.

Key:
[1] = system: Mast/stem cell growth factor receptor Kit (Homo sapiens), P10721 [A829P]; assay: Binding affinity to human partial length KIT A829P mutant (I571 to D952 residues) expressed in mammalian expression system assessed as residual binding level at 1 uM by Kinomescan method relative to control
Summary of the method: (§1)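 Kinome-wide single-concentration binding screen (KINOMEscan) at 1 μM against a panel of 468 purified kinases and mutants. Read-out is relative binding of each kinase compared with control. Selectivity across the panel was summarised as an S(10) score.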

[2] = target: Death-associated protein kinase 3 (Homo sapiens) (UniProt O43293); assay: Binding affinity to wild-type human partial length DAPK3 (M1 to A277 residues) expressed in bacterial expression system assessed as residual binding level at 1 uM by Kinomescan method relative to control
Sequence of Death-associated protein kinase 3 (Homo sapiens) (O43293 whole entry, looked up, the tested form may be a part): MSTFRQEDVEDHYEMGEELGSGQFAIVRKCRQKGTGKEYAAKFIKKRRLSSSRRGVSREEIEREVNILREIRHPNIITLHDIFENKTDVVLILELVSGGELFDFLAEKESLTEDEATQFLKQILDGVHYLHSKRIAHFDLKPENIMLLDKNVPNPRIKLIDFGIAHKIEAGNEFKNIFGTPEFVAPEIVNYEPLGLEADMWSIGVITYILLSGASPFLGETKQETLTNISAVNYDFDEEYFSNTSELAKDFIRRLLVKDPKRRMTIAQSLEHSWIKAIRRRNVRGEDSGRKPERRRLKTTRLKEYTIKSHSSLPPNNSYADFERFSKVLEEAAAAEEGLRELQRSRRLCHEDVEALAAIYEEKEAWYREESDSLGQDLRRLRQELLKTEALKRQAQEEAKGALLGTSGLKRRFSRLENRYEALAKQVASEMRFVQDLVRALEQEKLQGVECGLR

[3] = target: Mitogen-activated protein kinase 15 (Homo sapiens) (UniProt Q8TD08); assay: Binding affinity to wild-type human partial length ERK8 (M1 to P437 residues) expressed in bacterial expression system assessed as residual binding level at 1 uM by Kinomescan method relative to control
[4] = target: Serine/threonine-protein kinase PLK3 (Homo sapiens) (UniProt Q9H4B4); assay: Binding affinity to wild-type human partial length PLK3 (A42 to L334 residues) expressed in mammalian expression system assessed as residual binding level at 1 uM by Kinomescan method relative to control
Summary of the method: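 KINOMEscan competition binding against a panel of 468 purified kinases/mutants, compound tested at 1 μM; readout is relative binding activity versus control.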

[5] = target: Serine/threonine-protein kinase 25 (Homo sapiens) (UniProt O00506); assay: Binding affinity to wild-type human partial length YSK1 (V14 to H295 residues) expressed in bacterial expression system assessed as residual binding level at 1 uM by Kinomescan method relative to control
[6] = target: Serine/threonine-protein kinase NLK (Homo sapiens) (UniProt Q9UBE8); assay: Binding affinity to wild-type human full length NLK (M13 to E527 residues) expressed in bacterial expression system assessed as residual binding level at 1 uM by Kinomescan method relative to control
Summary of the method: (§2)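 KINOMEscan competition binding against 468 purified kinases/mutants, test compound at 1 µM; residual binding relative to control.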

[7] = target: Serine/threonine-protein kinase Nek11 (Homo sapiens) (UniProt Q8NG66); assay: Binding affinity to wild-type human partial length NEK11 (M1 to E313 residues) expressed in mammalian expression system assessed as residual binding level at 1 uM by Kinomescan method relative to control
[8] = target: Casein kinase II subunit alpha (Homo sapiens) (UniProt P68400); assay: Binding affinity to wild-type human full length CSNK2A1 (M1 to Q391 residues) expressed in mammalian expression system assessed as residual binding level at 1 uM by Kinomescan method relative to control
Summary of the method: (§3)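 Single-concentration (1 μM) competition-binding screen run by KINOMEscan against a panel of 468 purified kinases and mutants. The read-out is the relative binding activity of the test compound to each kinase.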

[9] = target: Receptor-interacting serine/threonine-protein kinase 2 (Homo sapiens) (UniProt O43353); assay: Binding affinity to wild-type human partial length RIPK2 (M1 to K310 residues) expressed in bacterial expression system assessed as residual binding level at 1 uM by Kinomescan method relative to control
[10] = target: Ribosomal protein S6 kinase alpha-2 (Homo sapiens) (UniProt Q15349); assay: Binding affinity to wild-type human partial length N-terminal RSK3 kinase domain 1 (M1 to Q385 residues) expressed in bacterial expression system assessed as residual binding level at 1 uM by Kinomescan method relative to control
Sequence of Ribosomal protein S6 kinase alpha-2 (Homo sapiens) (Q15349 whole entry, the tested form may be a part): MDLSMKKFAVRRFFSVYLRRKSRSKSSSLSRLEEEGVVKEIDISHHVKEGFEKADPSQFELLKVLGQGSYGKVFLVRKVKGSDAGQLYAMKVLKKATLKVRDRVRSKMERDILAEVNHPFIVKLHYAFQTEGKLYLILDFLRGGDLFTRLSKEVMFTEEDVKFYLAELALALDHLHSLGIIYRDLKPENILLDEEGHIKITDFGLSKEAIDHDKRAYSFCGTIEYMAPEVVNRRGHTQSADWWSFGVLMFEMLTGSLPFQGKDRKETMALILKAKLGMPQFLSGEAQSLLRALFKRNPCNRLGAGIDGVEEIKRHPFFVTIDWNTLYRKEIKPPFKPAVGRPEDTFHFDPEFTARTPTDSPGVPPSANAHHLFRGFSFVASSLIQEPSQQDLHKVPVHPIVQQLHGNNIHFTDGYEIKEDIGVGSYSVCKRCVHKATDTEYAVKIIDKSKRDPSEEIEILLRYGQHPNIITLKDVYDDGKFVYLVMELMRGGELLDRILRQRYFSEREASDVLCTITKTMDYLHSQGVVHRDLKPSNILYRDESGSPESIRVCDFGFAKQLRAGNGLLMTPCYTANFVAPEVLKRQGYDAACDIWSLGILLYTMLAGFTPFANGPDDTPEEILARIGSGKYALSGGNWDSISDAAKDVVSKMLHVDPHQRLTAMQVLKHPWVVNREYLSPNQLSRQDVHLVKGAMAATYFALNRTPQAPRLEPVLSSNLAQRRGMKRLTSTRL

NCI-H1703 = assay: Cell cycle arrest in human NCI-H1703 cells assessed as accumulation at G0/G1 phase at 0.3 to 10 uM after 72 hrs in presence of PDGF-AA by propidium iodide/RNase staining-based flow cytometric analysis; format: functional
Summary of the method: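 Cells treated with compound or DMSO for the stated periods, fixed overnight in 70% cold ethanol at −20 °C, stained with PI/RNase buffer, then analysed by flow cytometry for cell-cycle distribution. For NCI-H1703 stimulation, PDGF AA was used at 100 ng/mL.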

[11] = system: Epidermal growth factor receptor (Homo sapiens), P00533 [L858R]; assay: Binding affinity to human partial length EGFR L858R mutant (R669 to V1011 residues) expressed in bacterial expression system assessed as residual binding level at 1 uM by Kinomescan method relative to control; summary of the method: as §1
[12] = target: Serine/threonine-protein kinase RIO1 (Homo sapiens) (UniProt Q9BRS2); assay: Binding affinity to wild-type human full length RIOK1 (M1 to K568 residues) expressed in bacterial expression system assessed as residual binding level at 1 uM by Kinomescan method relative to control
Sequence of Serine/threonine-protein kinase RIO1 (Homo sapiens) (Q9BRS2 whole entry, the tested form may be a part): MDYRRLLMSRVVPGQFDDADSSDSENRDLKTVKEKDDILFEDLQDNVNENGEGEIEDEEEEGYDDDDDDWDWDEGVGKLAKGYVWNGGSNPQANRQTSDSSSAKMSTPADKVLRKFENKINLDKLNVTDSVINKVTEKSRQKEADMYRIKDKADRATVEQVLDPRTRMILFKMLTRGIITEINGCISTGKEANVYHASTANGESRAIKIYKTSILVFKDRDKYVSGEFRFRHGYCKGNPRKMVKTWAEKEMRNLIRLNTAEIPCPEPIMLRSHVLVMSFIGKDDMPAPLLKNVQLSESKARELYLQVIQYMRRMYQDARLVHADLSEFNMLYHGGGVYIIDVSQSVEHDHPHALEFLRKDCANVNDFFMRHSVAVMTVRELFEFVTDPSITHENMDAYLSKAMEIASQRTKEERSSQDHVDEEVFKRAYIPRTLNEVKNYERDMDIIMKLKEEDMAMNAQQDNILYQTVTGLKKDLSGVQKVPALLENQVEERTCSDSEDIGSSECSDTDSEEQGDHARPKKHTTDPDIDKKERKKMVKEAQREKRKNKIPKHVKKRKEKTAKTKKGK
Summary of the method: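 Single-concentration KINOMEscan (DiscoverX) binding screen at 1 μM against a panel of 468 purified kinases and mutants. The read-out is binding relative to control.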

[13] = target: TGF-beta receptor type-1 (Homo sapiens) (UniProt P36897); assay: Binding affinity to wild-type human partial length TGFBR1 (D179 to M503 residues) expressed in bacterial expression system assessed as residual binding level at 1 uM by Kinomescan method relative to control
[14] = target: Calcium/calmodulin-dependent protein kinase type 1 (Homo sapiens) (UniProt Q14012); assay: Binding affinity to wild-type human full length CAMK1 (M1 to L370 residues) expressed in bacterial expression system assessed as residual binding level at 1 uM by Kinomescan method relative to control; summary of the method: as §3
Sequence of Calcium/calmodulin-dependent protein kinase type 1 (Homo sapiens) (Q14012 whole entry, looked up, the tested form may be a part): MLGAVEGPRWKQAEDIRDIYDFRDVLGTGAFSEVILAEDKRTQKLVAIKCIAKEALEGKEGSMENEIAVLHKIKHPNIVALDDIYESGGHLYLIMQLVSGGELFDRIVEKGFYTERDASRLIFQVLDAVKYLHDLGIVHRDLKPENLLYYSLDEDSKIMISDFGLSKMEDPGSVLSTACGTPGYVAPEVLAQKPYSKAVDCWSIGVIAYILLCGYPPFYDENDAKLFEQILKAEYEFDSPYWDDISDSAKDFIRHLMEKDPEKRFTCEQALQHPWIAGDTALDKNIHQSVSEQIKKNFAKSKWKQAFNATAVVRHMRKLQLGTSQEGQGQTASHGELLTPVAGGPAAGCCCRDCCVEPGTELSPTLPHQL

[15] = target: Fibroblast growth factor receptor 4 (Homo sapiens) (UniProt P22455); assay: Binding affinity to wild-type human partial length FGFR4 (G402 to E713 residues) expressed in bacterial expression system assessed as residual binding level at 1 uM by Kinomescan method relative to control
Sequence of Fibroblast growth factor receptor 4 (Homo sapiens) (P22455 22-802 limits assumed): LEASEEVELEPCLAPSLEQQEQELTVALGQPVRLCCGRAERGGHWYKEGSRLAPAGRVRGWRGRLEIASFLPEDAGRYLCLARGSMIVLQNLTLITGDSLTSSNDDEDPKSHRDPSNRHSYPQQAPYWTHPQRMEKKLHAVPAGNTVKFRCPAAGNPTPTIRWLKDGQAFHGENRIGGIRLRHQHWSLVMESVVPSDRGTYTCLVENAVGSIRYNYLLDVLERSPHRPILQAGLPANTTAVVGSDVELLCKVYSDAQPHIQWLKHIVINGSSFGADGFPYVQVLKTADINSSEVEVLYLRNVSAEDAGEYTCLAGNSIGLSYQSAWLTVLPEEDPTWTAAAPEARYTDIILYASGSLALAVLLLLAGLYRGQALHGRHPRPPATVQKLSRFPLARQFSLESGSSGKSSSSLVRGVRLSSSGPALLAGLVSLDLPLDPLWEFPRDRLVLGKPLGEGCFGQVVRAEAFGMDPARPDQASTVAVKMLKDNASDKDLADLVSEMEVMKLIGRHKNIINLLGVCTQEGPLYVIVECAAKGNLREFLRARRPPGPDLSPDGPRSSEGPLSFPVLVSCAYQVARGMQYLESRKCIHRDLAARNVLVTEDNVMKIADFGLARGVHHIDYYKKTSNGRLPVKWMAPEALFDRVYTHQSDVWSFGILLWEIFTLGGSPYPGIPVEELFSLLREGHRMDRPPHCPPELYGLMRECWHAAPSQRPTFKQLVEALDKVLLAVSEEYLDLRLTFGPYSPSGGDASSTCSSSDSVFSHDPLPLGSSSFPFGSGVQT
Summary of the method: (§4)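 Kinome-wide competition binding screen against a panel of 468 purified kinases/mutants, with the test compound at a single concentration of 1 μM. Read-out is the relative binding activity of each kinase in the presence of compound.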

[16] = target: Dual specificity protein kinase CLK2 (Homo sapiens) (UniProt P49760); assay: Binding affinity to wild-type human partial length CLK2 (D144 to R498 residues) expressed in bacterial expression system assessed as residual binding level at 1 uM by Kinomescan method relative to control; summary of the method: as §4
[17] = target: Mitogen-activated protein kinase 8 (Homo sapiens) (UniProt P45983); assay: Binding affinity to wild-type human full length JNK1 (M1 to Q384 residues) expressed in mammalian expression system assessed as residual binding level at 1 uM by Kinomescan method relative to control; summary of the method: as §2
Sequence of Mitogen-activated protein kinase 8 (Homo sapiens) (P45983 whole entry, the tested form may be a part): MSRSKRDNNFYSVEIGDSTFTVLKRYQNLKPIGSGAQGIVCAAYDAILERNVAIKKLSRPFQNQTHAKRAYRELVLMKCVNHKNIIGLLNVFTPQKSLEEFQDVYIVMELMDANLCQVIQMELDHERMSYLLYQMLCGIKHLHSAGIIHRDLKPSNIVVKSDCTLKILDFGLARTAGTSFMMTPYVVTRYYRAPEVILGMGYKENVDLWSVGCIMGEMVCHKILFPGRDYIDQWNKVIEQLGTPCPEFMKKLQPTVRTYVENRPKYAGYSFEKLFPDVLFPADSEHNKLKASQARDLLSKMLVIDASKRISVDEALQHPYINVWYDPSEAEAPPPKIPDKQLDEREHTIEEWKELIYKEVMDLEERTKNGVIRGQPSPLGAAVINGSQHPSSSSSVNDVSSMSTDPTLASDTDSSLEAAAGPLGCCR

[18] = target: Misshapen-like kinase 1 (Homo sapiens) (UniProt Q8N4C8); assay: Binding affinity to wild-type human partial length MINK (M1 to K312 residues) expressed in mammalian expression system assessed as residual binding level at 1 uM by Kinomescan method relative to control; summary of the method: as §4
Sequence of Misshapen-like kinase 1 (Homo sapiens) (Q8N4C8 whole entry, looked up, the tested form may be a part): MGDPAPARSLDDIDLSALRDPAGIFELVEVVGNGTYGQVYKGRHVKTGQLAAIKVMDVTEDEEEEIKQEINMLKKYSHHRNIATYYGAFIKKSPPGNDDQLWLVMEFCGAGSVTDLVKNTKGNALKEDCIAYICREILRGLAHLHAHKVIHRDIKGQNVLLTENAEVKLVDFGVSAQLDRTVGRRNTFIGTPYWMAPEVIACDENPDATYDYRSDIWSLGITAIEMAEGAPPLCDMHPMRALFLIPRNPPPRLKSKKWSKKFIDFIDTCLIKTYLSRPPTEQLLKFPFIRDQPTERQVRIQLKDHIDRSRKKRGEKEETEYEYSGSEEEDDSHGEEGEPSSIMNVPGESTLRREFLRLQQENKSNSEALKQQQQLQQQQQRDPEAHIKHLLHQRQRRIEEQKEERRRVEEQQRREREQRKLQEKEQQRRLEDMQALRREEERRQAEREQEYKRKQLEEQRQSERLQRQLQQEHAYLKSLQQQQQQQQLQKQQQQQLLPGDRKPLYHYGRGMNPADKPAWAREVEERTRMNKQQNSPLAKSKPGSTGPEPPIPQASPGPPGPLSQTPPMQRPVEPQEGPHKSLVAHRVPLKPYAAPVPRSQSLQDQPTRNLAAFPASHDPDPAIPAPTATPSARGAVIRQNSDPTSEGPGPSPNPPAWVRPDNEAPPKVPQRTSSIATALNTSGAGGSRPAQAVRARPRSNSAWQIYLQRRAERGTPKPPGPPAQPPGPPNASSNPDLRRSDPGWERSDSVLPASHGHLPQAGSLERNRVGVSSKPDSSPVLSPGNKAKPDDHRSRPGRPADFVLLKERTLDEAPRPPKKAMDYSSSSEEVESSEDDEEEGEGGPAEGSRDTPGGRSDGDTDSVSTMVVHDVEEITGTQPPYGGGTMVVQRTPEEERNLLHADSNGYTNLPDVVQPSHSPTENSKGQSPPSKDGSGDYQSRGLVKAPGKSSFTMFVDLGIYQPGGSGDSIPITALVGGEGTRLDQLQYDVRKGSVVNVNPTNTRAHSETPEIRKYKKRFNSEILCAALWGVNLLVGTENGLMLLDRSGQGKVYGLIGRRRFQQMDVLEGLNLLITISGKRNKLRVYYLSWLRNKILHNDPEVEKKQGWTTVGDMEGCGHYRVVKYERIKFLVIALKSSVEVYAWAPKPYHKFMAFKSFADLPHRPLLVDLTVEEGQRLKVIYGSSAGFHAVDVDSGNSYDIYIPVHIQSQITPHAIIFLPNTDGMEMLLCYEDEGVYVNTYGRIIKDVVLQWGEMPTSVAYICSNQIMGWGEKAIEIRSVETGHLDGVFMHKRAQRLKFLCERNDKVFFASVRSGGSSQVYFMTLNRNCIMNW

[19] = target: Cyclin-dependent kinase 3 (Homo sapiens) (UniProt Q00526); assay: Binding affinity to wild-type human full length CDK3 (M1 to H305 residues) expressed in bacterial expression system assessed as residual binding level at 1 uM by Kinomescan method relative to control; summary of the method: as §3
Sequence of Cyclin-dependent kinase 3 (Homo sapiens) (Q00526 whole entry, looked up, the tested form may be a part): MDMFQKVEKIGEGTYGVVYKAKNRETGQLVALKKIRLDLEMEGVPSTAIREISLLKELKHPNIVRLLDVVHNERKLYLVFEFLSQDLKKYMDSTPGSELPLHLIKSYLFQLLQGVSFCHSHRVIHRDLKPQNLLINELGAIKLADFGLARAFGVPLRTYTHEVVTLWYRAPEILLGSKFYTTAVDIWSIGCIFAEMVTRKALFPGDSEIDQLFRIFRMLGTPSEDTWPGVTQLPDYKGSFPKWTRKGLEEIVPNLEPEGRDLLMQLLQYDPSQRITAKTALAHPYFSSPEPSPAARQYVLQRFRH

Mus musculus = assay: Toxicity in NOD-SCID mouse engrafted with human EOL-1 cells assessed as change in body weight at 30 mg/kg/day, ip administered 3 weeks post cell inoculation; format: organism-based; details: in vivo, 504 h

Cc1ccc(NC(=O)c2ccc(CN(CCN(C)C)C(=O)c3cccnc3)cc2)cc1Nc1nccc(-c2cccnc2)n1
Activity [1]: 81%
Activity [2]: 93%
Activity [3]: 71%
Activity [4]: 79%
Activity [5]: 100%
Activity [6]: 82%
Activity [7]: 100%
Activity [8]: 81%
Activity [9]: 93%
Activity [10]: 94%
Activity (NCI-H1703): Active
Activity [11]: 100%
Activity [12]: 100%
Activity [13]: 100%
Activity [14]: 81%
Activity [15]: 91%
Activity [16]: 73%
Activity [17]: 36%
Activity [18]: 75%
Activity [19]: 85%
Activity (Mus musculus): Non-Toxic
